Measured values: ChEMBL document CHEMBL3045498, “Antifeedant and larvicidal activities of Rhein isolated from the flowers of Cassia fistula L” (2011)
In brackets after ≈: the same amount, converted by molar mass.

Assays:
Assay type in all cases: functional
[1] = system: Spodoptera litura; experiment: Antifeedant activity against pre-starved fourth-instar larva of Spodoptera litura fed on compound-treated castor leaf assessed as antifeedant index at 500 ppm after 24 hr by leaf disc no choice method
[2] = system: Helicoverpa armigera; experiment: Larvicidal activity against Helicoverpa armigera fed on compound-treated cotton leaf assessed as mortality at 125 ppm after 96 hr relative to control
How it was run: (§1)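 Larvae were fed 24 h on leaf discs treated with compound at several concentrations, then kept on untreated fresh leaves. Diet was replaced every 24 h, and larval mortality was scored 96 h after treatment.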

[3] = system: Helicoverpa armigera; experiment: Larvicidal activity against Helicoverpa armigera fed on compound-treated cotton leaf assessed as mortality at 500 ppm after 96 hr relative to control; how it was run: as §1
[4] = system: Spodoptera litura; experiment: Antifeedant activity against pre-starved fourth instar larva of Spodoptera litura fed on compound-treated castor leaf assessed as antifeedant index at 125 ppm after 24 hr by leaf disc no choice method
[5] = system: Spodoptera litura; experiment: Larvicidal activity against Spodoptera litura fed on compound-treated castor leaf assessed as mortality at 500 ppm after 96 hr relative to control; how it was run: as §1
[6] = system: Helicoverpa armigera; experiment: Larvicidal activity against Helicoverpa armigera fed on compound-treated cotton leaf assessed as mortality at 250 ppm after 96 hr relative to control; how it was run: as §1
[7] = system: Helicoverpa armigera; experiment: Antifeedant activity against pre-starved fourth-instar larva of Helicoverpa armigera fed on compound-treated cotton leaf assessed as antifeedant index at 250 ppm after 24 hr by leaf disk no choice method
[8] = system: Spodoptera litura; experiment: Larvicidal activity against Spodoptera litura fed on compound-treated castor leaf assessed as mortality at 250 ppm after 96 hr relative to control; how it was run: as §1
[9] = system: Spodoptera litura; experiment: Larvicidal activity against Spodoptera litura fed on compound-treated castor leaf assessed as mortality after 96 hr relative to control; how it was run: as §1
[10] = system: Helicoverpa armigera; experiment: Antifeedant activity against pre-starved fourth-instar larva of Helicoverpa armigera fed on compound-treated cotton leaf assessed as antifeedant index at 1000 ppm after 24 hr by leaf disk no choice method
[11] = system: Spodoptera litura; experiment: Larvicidal activity against Spodoptera litura fed on compound-treated castor leaf assessed as mortality at 1000 ppm after 96 hr relative to control; how it was run: as §1
[12] = system: Spodoptera litura; experiment: Larvicidal activity against Spodoptera litura fed on compound-treated castor leaf assessed as mortality at 125 ppm after 96 hr relative to control; how it was run: as §1
[13] = system: Helicoverpa armigera; experiment: Larvicidal activity against Helicoverpa armigera fed on compound-treated cotton leaf assessed as mortality at 1000 ppm after 96 hr relative to control; how it was run: as §1
[14] = system: Helicoverpa armigera; experiment: Antifeedant activity against pre-starved fourth-instar larva of Helicoverpa armigera fed on compound-treated cotton leaf assessed as antifeedant index at 125 ppm after 24 hr by leaf disk no choice method
[15] = system: Helicoverpa armigera; experiment: Larvicidal activity against Helicoverpa armigera fed on compound-treated cotton leaf assessed as mortality after 96 hr relative to control; how it was run: as §1
[16] = system: Spodoptera litura; experiment: Antifeedant activity against pre-starved fourth-instar larva of Spodoptera litura fed on compound-treated castor leaf assessed as antifeedant index at 1000 ppm after 24 hr by leaf disc no choice method
[17] = system: Spodoptera litura; experiment: Antifeedant activity against pre-starved fourth-instar larva of Spodoptera litura fed on compound-treated castor leaf assessed as antifeedant index at 250 ppm after 24 hr by leaf disc no choice method
[18] = system: Helicoverpa armigera; experiment: Antifeedant activity against pre-starved fourth-instar larva of Helicoverpa armigera fed on compound-treated cotton leaf assessed as antifeedant index at 500 ppm after 24 hr by leaf disk no choice method

SMILES | AFI [1] [%] | mortality at 125 ppm [2] [%] | mortality at 500 ppm [3] [%] | AFI [4] [%] | mortality at 500 ppm [5] [%] | mortality at 250 ppm [6] [%] | AFI [7] [%] | mortality at 250 ppm [8] [%] | LC50 [9] [µg/mL] | AFI [10] [%] | mortality at 1000 ppm [11] [%] | mortality at 125 ppm [12] [%] | mortality at 1000 ppm [13] [%] | AFI [14] [%] | LC50 [15] [µg/mL] | AFI [16] [%] | AFI [17] [%] | AFI [18] [%]
C/C=C(\C)C(=O)O[C@H]1C[C@@H](OC(C)=O)[C@@]2(C(=O)OC)CO[C@H]3[C@@H](O)[C@@](C)([C@]45O[C@@]4(C)[C@@H]4C[C@H]5O[C@@H]5OC=C[C@@]54O)[C@H]4[C@]1(CO[C@]4(O)C(=O)OC)[C@@H]32 [AZADIRACHTIN A] | 78.66 | 38.8 | 95 | 60.12 | 100 | 61.2 | 64.13 | 73.8 | 128 (≈ 177 µM) | 86.47 | 100 | 52.5 | 100 | 53.5 | 186 (≈ 258 µM) | 88.02 | 70.08 | 75.88
O=C(O)c1cc(O)c2c(c1)C(=O)c1cccc(O)c1C2=O [RHEIN] | 40.85 | 22.5 | 50 | 27.28 | 21.2 | 32.5 | 55.06 | 15 | 1190 (≈ 4200 µM) | 76.13 | 36.2 | 0 | 67.5 | 47.82 | 606 (≈ 2130 µM) | 56.79 | 33.05 | 59.98
